Legend:
CB2R [1] = biological target: CB2R (Mus musculus, UniProt P47936); test: Radioligand binding, CB2R, [3H]-CP-55,940 competition in mouse spleen homogenate
CB1R = CB1R (Mus musculus, UniProt P47746); test: Radioligand binding, CB1R, [3H]-CP-55,940 competition in mouse brain
[2] = tested on: P-ERK 1/2 expression in HL-60 cells selectively expressing CB2R; test: P-ERK 1/2 expression; type: cell-based, human
In short: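 HL-60 cells grown at 37 °C, 5% CO2, in RPMI 1640 with 10% heat-inactivated FBS, 25 mM HEPES, 2.5 mM pyruvate and gentamicin, and used at 80% confluency. Compounds were given in medium with 1% DMSO for 15 min, with or without 75 nM AM630 added 5 min before. Lysates (HEPES pH 7.9, 4 °C) were western-blotted for P-ERK1/2. Values are % of vehicle, five separate experiments, ±SEM.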

[3] = tested on: P-ERK 1/2 expression in HL-60 cells selectively expressing CB2R; conditions: cited from earlier work
CB2 = conditions: Fig. 2 and introduction; cited from earlier work
CB2R [4] = conditions: CB2R-mediated gastrointestinal assays; cited from earlier work

Sequence of CB1R (P47746 whole entry): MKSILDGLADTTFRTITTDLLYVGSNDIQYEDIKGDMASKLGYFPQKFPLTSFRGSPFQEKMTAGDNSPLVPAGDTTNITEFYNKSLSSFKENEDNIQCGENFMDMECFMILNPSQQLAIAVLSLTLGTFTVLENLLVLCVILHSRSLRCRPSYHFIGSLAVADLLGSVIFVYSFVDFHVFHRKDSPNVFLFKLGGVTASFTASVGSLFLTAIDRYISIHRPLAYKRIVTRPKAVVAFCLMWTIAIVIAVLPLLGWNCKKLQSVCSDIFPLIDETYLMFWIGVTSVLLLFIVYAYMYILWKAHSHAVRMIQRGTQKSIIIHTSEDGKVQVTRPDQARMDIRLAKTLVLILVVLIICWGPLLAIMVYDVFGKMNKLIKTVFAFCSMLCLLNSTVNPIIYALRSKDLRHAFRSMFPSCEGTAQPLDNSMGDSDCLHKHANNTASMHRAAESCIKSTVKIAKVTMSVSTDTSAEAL
Sequence of CB2R (Mus musculus, UniProt P47936) (P47936 whole entry): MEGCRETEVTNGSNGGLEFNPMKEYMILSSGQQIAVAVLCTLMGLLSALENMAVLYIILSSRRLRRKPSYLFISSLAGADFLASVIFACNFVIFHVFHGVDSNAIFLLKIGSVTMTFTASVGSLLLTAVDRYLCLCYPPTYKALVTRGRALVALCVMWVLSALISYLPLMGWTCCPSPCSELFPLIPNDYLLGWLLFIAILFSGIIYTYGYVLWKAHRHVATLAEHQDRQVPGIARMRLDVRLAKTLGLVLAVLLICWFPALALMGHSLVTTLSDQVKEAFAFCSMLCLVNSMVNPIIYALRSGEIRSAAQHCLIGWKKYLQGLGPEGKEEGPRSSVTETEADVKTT

Compound	Ki (CB2R [1])	Ki (CB1R)	other results
Cc1cc2c(cc1Cl)-c1c(c(C(=O)NC3CC4CCC3(C)C4(C)C)nn1-c1ccc(Cl)cc1Cl)C2 (stereo not drawn) [Compound 6, N-Bornyl-7-chloro-1-(2,4-dichlorophenyl)-6-methyl-1,4-dihydroindeno[1,2-c]pyrazole-3-carboxamide]	474 ± 25 nM	2.67 ± 0.167 µM	
Cc1cc2c(cc1Cl)-c1c(c(C(=O)NC34CC5CC(CC(C5)C3)C4)nn1-c1ccc(Cl)cc1Cl)C2 [Compound 10, N-Adamant-1-yl-7-chloro-1-(2,4-dichlorophenyl)-6-methyl-1,4-dihydroindeno[1,2-c]pyrazole-3-carboxamide]	425 ± 95 nM	1.3 ± 0.347 µM	
Cc1c(C(=O)c2cccc3ccccc23)c2cccc3c2n1[C@H](CN1CCOCC1)CO3 [WIN 55,212-2]			P-ERK 1/2 expression, percentage of increment versus vehicle ([2]; 75 nM (dose of maximum effect), 15 min exposure): +83.2 ± 18.9%; Effect on P-ERK 1/2 expression after 5 min pre-treatment with CB2 antagonist AM630 ([2]; AM630 75 nM, agonist at dose of maximum effect, 15 min): counteracted; P-ERK 1/2 expression in treated HL-60 cells versus vehicle ([2]; western blot, 15 min exposure): significant increase
Cc1cc2c(cc1Cl)-c1c(c(C(=O)NC3CCCCCC3)nn1-c1ccc(Cl)cc1Cl)C2 [Compound 16, N-Cycloheptyl-7-chloro-1-(2,4-dichlorophenyl)-6-methyl-1,4-dihydroindeno[1,2-c]pyrazole-3-carboxamide]	1520 ± 1240 nM	3.75 ± 1.25 µM	
Cc1cc2c(cc1Cl)Cc1c(C(=O)NC34CC5CC(CC(C5)C3)C4)nn(-c3ccc(Cl)cc3Cl)c1-2 [Compound 24, N-Adamant-1-yl-6-chloro-1-(2,4-dichlorophenyl)-7-methyl-1,4-dihydroindeno[1,2-c]pyrazole-3-carboxamide]	1350 ± 813 nM	4.75 ± 0.02 µM	
Cc1cc2c(cc1Cl)-c1c(c(C(=O)N[C@H]3CC[C@H](C)CC3)nn1-c1ccc(Cl)cc1Cl)C2 [Compound 14, Trans-N-(4-Methylcyclohexyl)-7-chloro-1-(2,4-dichlorophenyl)-6-meth-yl-1,4-dihydroindeno[1,2-c]pyrazole-3-carboxamide]	325 ± 53 nM	> 5 µM	
Cc1cc2c(cc1Cl)-c1c(c(C(=O)NC3CC(C)CCC3C(C)C)nn1-c1ccc(Cl)cc1Cl)C2 (stereo not drawn) [Compound 9, N-Menthyl-7-chloro-1-(2,4-Dichlorophenyl)-6-methyl-1,4-dihydroindeno[1,2-c]pyrazole-3-carboxamide]	3100 ± 283 nM	1.25 ± 0.359 µM	
Cc1cc2c(cc1Cl)-c1c(c(C(=O)NC(C)c3cccc4ccccc34)nn1-c1ccc(Cl)cc1Cl)C2 (stereo not drawn) [Compound 19, N-(1-(1-Naphthyl)ethyl)-7-chloro-1-(2,4-dichlorophenyl)-6-methyl-1,4-dihydroindeno[1,2-c]pyrazole-3-carboxamide]	2400 ± 400 nM	> 5 µM	
Cc1cc2c(cc1Cl)-c1c(c(C(=O)NC3C4CC5CC(C4)CC3C5)nn1-c1ccc(Cl)cc1Cl)C2 (stereo not drawn) [Compound 11, N-Adamant-2-yl-7-chloro-1-(2,4-dichlorophenyl)-6-methyl-1,4-dihydroindeno[1,2-c]pyrazole-3-carboxamide]	275 ± 25 nM	4.62 ± 0.857 µM	
Cc1ccc2c(c1)Cc1c(C(=O)NN3CCCCC3)nn(-c3ccc(Cl)cc3Cl)c1-2 [Compound 2, 1-(2,4-dichlorophenyl)-6-methyl-N-(piperidin-1-yl)-1,4-dihydroindeno[1,2-c]pyrazole-3-carboxamide]			CB2 intrinsic activity in vitro [3]: CB2 agonist activity in vitro
Cc1cc2c(cc1Cl)-c1c(c(C(=O)Nc3cccc4ccccc34)nn1-c1ccc(Cl)cc1Cl)C2 [Compound 18, N-(Naphthalen-1-yl)-7-chloro-1-(2,4-dichlorophenyl)-6-methyl-1,4-dihydroindeno[1,2-c]pyrazole-3-carboxamide]	1130 ± 125 nM	> 5 µM	
5-(4-chloro-3-methylphenyl)-1-(4-methylbenzyl)-N-fenchyl-1H-pyrazole-3-carboxamide [Compound 1]			selectivity ratio KiCB1/KiCB2 of SR144528 (CB2): > 600; in vivo CB2R antagonist activity (CB2R [4]): remarkable in vivo CB2R antagonist activity

— publication PMC3406267 (The Open Medicinal Chemistry Journal, 2012)
